In ChEMBL document CHEMBL1145922, “1,2-benzisoxazole phosphorodiamidates as novel anticancer prodrugs requiring bioreductive activation” (J Med Chem, 2003):

How the values were obtained:
Format in all cases: functional
Rattus norvegicus [1] = species: Rattus norvegicus; assay: Percent formation of compound upon incubation of 15 with phenobarbit-induced rat liver microsomal fraction in hypoxic condition in presence of SKF-525A at a concentration of 1 mM
Method in brief: (§1)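 Phenobarbital-induced rat liver microsomes; inhibitors SKF-525A (in methanol) or pCMBA (in DMF) at 0–4 mM final. pCMBA preincubated 30 min before NADPH; SKF-525A incubated 15 min with microsomes and NADPH. Hypoxic samples nitrogen-purged. Substrate 2.5 mM added, 30 min at 37 °C. Ketone metabolite by HPLC at 254 nm as percent of substrate; % inhibition relative to no inhibitor. Mean of two experiments.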

Rattus norvegicus [2] = species: Rattus norvegicus; assay: Tested for formation of compound upon incubation of compound 15 for 30 minutes with rat liver subcellular fractions in oxic condition in the presence of NADH
Method in brief: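 Phenobarbital-induced rat liver S-9 fraction (2 mL) with 5 mM cofactor (NADPH, NADH, benzaldehyde or 2-hydroxypyrimidine), substrate 2.5 mM final, added in methanol/water 50:50; aerobic, 30 min at 37 °C. Quenched with ice-cold methanol, proteins spun down, supernatant analysed by reverse-phase C-18 HPLC, UV 254 nm; ketone metabolite given as percent of equimolar substrate; three experiments.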

Rattus norvegicus [3] = species: Rattus norvegicus; assay: Percent formation of compound upon incubation of 15 with phenobarbit-induced rat liver microsomal fraction in oxic condition in presence of SKF-525A at a concentration of 4 mM; method in brief: as §1
Rattus norvegicus [4] = species: Rattus norvegicus; assay: Percent formation of compound upon incubation of 15 with phenobarbit-induced rat liver microsomal fraction in hypoxic condition in presence of pCMBA at a concentration of 2 mM; method in brief: as §1
Rattus norvegicus [5] = species: Rattus norvegicus; assay: Percent inhibition of formation of compound upon incubation of 15 with phenobarbit-induced rat liver microsomal fraction in hypoxic condition in presence of SKF-525A at a concentration of 0 mM; method in brief: as §1
Rattus norvegicus [6] = species: Rattus norvegicus; assay: Percent inhibition of formation of compound upon incubation of 15 with phenobarbit-induced rat liver microsomal fraction in oxic condition in presence of pCMBA at a concentration of 2 mM; method in brief: as §1
Rattus norvegicus [7] = species: Rattus norvegicus; assay: Tested for formation of compound upon incubation of compound 15 for 30 minutes with uninduced rat liver S-9 fractions in hypoxic condition in the presence of NADPH
Method in brief: (§2)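 Uninduced rat liver S-9 (22.5 mg/mL protein, 2 mL) with 5 mM NADPH or no cofactor, substrate 2.5 mM final; hypoxic samples nitrogen-purged 15–20 min in septum-sealed vials, else aerobic; 30 min at 37 °C. Methanol quench, centrifugation, C-18 HPLC with UV 254 nm; metabolite as percent of equimolar substrate. NADPH runs three experiments, no-cofactor runs two.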

Rattus norvegicus [8] = species: Rattus norvegicus; assay: Percent formation of compound upon incubation of 15 with phenobarbit-induced rat liver microsomal fraction in oxic condition in presence of pCMBA at a concentration of 2 mM; method in brief: as §1
Rattus norvegicus [9] = species: Rattus norvegicus; assay: Percent formation of compound upon incubation of 15 with phenobarbit-induced rat liver microsomal fraction in hypoxic condition in presence of SKF-525A at a concentration of 2 mM; method in brief: as §1
Rattus norvegicus [10] = species: Rattus norvegicus; assay: Tested for formation of compound upon incubation of compound 15 for 30 minutes with rat liver subcellular fractions in oxic condition in the absence of cofactor
Method in brief: (§3)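 Phenobarbital-induced rat liver S-9, microsomal or cytosolic fraction with 5 mM cofactor (NADPH, NADH, benzaldehyde or 2-hydroxypyrimidine) or none. Substrate 2.5 mM final, added from methanol/water 50:50. Hypoxic vials purged with nitrogen 15–20 min. 30 min at 37 °C, quenched with ice-cold methanol. Ketone metabolite by HPLC at 254 nm as percent of equimolar substrate.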

Rattus norvegicus [11] = species: Rattus norvegicus; assay: Percent inhibition of formation of compound upon incubation of 15 with phenobarbit-induced rat liver microsomal fraction in oxic condition in presence of pCMBA at a concentration of 1 mM; method in brief: as §1
Rattus norvegicus [12] = species: Rattus norvegicus; assay: Percent inhibition of formation of compound upon incubation of 15 with phenobarbit-induced rat liver microsomal fraction in oxic condition in presence of SKF-525A at a concentration of 0 mM; method in brief: as §1
Rattus norvegicus [13] = species: Rattus norvegicus; assay: Tested for formation of compound upon incubation of compound 15 for 30 minutes with rat liver subcellular fractions in hypoxic condition in the presence of benzaldehyde; method in brief: as §3
Rattus norvegicus [14] = species: Rattus norvegicus; assay: Percent inhibition of formation of compound upon incubation of 15 with phenobarbit-induced rat liver microsomal fraction in oxic condition in presence of pCMBA at a concentration of 4 mM; method in brief: as §1
Rattus norvegicus [15] = species: Rattus norvegicus; assay: Percent formation of compound upon incubation of 15 with phenobarbit-induced rat liver microsomal fraction in oxic condition in presence of pCMBA at a concentration of 1 mM; method in brief: as §1
Rattus norvegicus [16] = species: Rattus norvegicus; assay: Tested for formation of compound upon incubation of compound 15 for 30 minutes with rat liver cystolic fractions in hypoxic condition in the presence of NADPH; method in brief: as §3
Rattus norvegicus [17] = species: Rattus norvegicus; assay: Percent inhibition of formation of compound upon incubation of 15 with phenobarbit-induced rat liver microsomal fraction in oxic condition in presence of pCMBA at a concentration of 0 mM; method in brief: as §1
Rattus norvegicus [18] = species: Rattus norvegicus; assay: Tested for formation of compound upon incubation of compound 15 for 30 minutes with rat liver microsomal fractions in hypoxic condition in the presence of NADPH; method in brief: as §3
Rattus norvegicus [19] = species: Rattus norvegicus; assay: Tested for formation of compound upon incubation of compound 15 for 30 minutes with rat liver cystolic fractions in oxic condition in the absence of cofactor; method in brief: as §3
Rattus norvegicus [20] = species: Rattus norvegicus; assay: Percent formation of compound upon incubation of 15 with phenobarbit-induced rat liver microsomal fraction in hypoxic condition in presence of SKF-525A at a concentration of 0 mM; method in brief: as §1
Rattus norvegicus [21] = species: Rattus norvegicus; assay: Percent formation of compound upon incubation of 15 with phenobarbit-induced rat liver microsomal fraction in oxic condition in presence of SKF-525A at a concentration of 2 mM; method in brief: as §1
Rattus norvegicus [22] = species: Rattus norvegicus; assay: Percent inhibition of formation of compound upon incubation of 15 with phenobarbit-induced rat liver microsomal fraction in hypoxic condition in presence of pCMBA at a concentration of 0 mM; method in brief: as §1
Rattus norvegicus [23] = species: Rattus norvegicus; assay: Tested for formation of compound upon incubation of compound 15 for 30 minutes with uninduced rat liver S-9 fractions in oxic condition in the presence of NADPH; method in brief: as §2
Rattus norvegicus [24] = species: Rattus norvegicus; assay: Percent formation of compound upon incubation of 15 for 60 minutes with rat P450 reductase microsomes in oxic condition in presence of NADPAH
Method in brief: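 Human or rat P450 reductase microsomes at 1 mg/mL protein, substrate 0.25 mM and cofactor 0.5 mM; pCMBA 2 mM where stated. Anaerobic samples purged with nitrogen 15–20 min in septum-sealed vials. 60 min at 37 °C, stopped with ice-cold methanol. Ketone metabolite quantified by HPLC (C-18, methanol/water 50:50, UV 254 nm) as percent of equimolar substrate. Mean of two experiments.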

Rattus norvegicus [25] = species: Rattus norvegicus; assay: Percent inhibition of formation of compound upon incubation of 15 with phenobarbit-induced rat liver microsomal fraction in oxic condition in presence of SKF-525A at a concentration of 4 mM; method in brief: as §1
Rattus norvegicus [26] = species: Rattus norvegicus; assay: Percent formation of compound upon incubation of 15 with phenobarbit-induced rat liver microsomal fraction in oxic condition in presence of SKF-525A at a concentration of 1 mM; method in brief: as §1
Rattus norvegicus [27] = species: Rattus norvegicus; assay: Tested for formation of compound upon incubation of compound 15 for 30 minutes with uninduced rat liver S-9 fractions in oxic condition in the absence of cofactor; method in brief: as §2
Rattus norvegicus [28] = species: Rattus norvegicus; assay: Tested for formation of compound upon incubation of compound 15 for 30 minutes with rat liver microsomal fractions in hypoxic condition in the absence of cofactor; method in brief: as §3

Compound: CCC(=O)c1ccccc1O
- Formation (Rattus norvegicus [1]): 54.6%
- Formation (Rattus norvegicus [2]): 14.8%
- Formation (Rattus norvegicus [3]): 26.9%
- Formation (Rattus norvegicus [4]): 1.2%
- inhibition (Rattus norvegicus [5]): 0%
- inhibition (Rattus norvegicus [6]): 99%
- Formation (Rattus norvegicus [7]): 9.4%
- Formation (Rattus norvegicus [8]): 0.5%
- Formation (Rattus norvegicus [9]): 50.3%
- Formation (Rattus norvegicus [10]): 0.5%
- inhibition (Rattus norvegicus [11]): 99%
- inhibition (Rattus norvegicus [12]): 0%
- Formation (Rattus norvegicus [13]): 2%
- inhibition (Rattus norvegicus [14]): 99%
- Formation (Rattus norvegicus [15]): 0.5%
- Formation (Rattus norvegicus [16]): 3.6%
- inhibition (Rattus norvegicus [17]): 0%
- Formation (Rattus norvegicus [18]): 93%
- Formation (Rattus norvegicus [19]): 0.4%
- Formation (Rattus norvegicus [20]): 70.8%
- Formation (Rattus norvegicus [21]): 38.5%
- inhibition (Rattus norvegicus [22]): 0%
- Formation (Rattus norvegicus [23]): 9.1%
- Formation (Rattus norvegicus [24]): 1.5%
- inhibition (Rattus norvegicus [25]): 40%
- Formation (Rattus norvegicus [26]): 36.9%
- Formation (Rattus norvegicus [27]): 1.6%
- Formation (Rattus norvegicus [28]): 0.4%
